High-throughput results from PubChem.
STEP inh – STEP (human) phosphatase inhibition. P54829. recombinant STEP, OMFP fluorogenic substrate, fluorescence. inhibition, % at 20 µM. 360,000 tested, 0.25% active;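 active = inhibition at 20 µM, scaled per plate between control wells, above about 37%, limit read from the data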
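System: STEP (striatal-enriched tyrosine phosphatase) enzyme, cell-free; medium: Bis-Tris pH 6.0 buffer with DTT, detergent; dosing: 20 µM, 1% DMSO; times: reaction 20 min, ambient temperature; detection: fluorescence, 480/540 nm; read-out basis: normalized % inhibition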
DNMT1 block – DNMT1 (human) enzyme inhibition; P26358; DNMT1 molecular beacon, Hinp1I cleavage, fluorescence; inhibition (reported as % activation of signal), % at 10 µM; 360,000 tested, 0.83% active; AID 588458; in the data active = inhibition above about 50%
Target sequence (P26358 504-1616 limits assumed): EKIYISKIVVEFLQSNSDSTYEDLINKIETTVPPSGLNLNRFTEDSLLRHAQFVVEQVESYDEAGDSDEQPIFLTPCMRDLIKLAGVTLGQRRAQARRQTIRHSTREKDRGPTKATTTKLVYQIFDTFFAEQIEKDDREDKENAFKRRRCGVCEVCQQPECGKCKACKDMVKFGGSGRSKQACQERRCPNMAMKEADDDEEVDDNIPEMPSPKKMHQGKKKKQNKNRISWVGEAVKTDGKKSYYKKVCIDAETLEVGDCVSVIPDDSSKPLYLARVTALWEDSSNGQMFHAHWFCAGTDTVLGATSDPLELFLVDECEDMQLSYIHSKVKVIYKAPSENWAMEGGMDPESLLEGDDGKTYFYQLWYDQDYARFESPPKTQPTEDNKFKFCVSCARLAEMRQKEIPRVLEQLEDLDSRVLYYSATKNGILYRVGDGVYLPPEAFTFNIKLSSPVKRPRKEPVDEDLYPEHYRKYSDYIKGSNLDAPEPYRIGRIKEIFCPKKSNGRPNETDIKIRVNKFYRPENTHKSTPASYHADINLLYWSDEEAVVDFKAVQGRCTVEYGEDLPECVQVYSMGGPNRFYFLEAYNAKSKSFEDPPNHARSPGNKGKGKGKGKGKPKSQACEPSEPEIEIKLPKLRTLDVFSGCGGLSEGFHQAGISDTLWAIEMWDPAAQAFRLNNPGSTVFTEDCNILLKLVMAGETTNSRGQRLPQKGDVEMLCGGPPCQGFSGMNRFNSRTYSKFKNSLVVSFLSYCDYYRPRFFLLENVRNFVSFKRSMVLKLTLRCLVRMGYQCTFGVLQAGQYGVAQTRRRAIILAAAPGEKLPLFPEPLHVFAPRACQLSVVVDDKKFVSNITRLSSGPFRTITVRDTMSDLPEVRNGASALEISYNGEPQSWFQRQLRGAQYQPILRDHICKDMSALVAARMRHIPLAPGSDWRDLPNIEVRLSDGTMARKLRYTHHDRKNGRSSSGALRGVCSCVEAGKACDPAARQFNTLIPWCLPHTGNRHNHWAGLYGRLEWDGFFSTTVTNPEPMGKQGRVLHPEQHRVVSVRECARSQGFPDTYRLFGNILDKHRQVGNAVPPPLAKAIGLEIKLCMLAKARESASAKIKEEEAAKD
LMPTP inh – LMPTP (human) inhibition; P24666; 360,000 tested, 0.22% active; inhibition, % at 20 µM; AID 651560; recombinant LMPTP-A, OMFP fluorogenic substrate, fluorescence intensity;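 active = compounds that cut the enzyme signal by at least half of the control window in the single-dose screen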
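test system = LMPTP-A | amount = 0.625 nM LMPTP-A final | reagent = fluorogenic phosphatase substrate OMFP at 400 µM final | incubation = 50 min at room temperature | benchmarks = no-enzyme low control, uninhibited high control | medium = Bis-Tris pH 6.0, DTT, detergent | signal = fluorescence intensity of OMFP turnover product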
Scp1 inh – inhibitors of human Scp-1 phosphatase | Q9GZU7 | inhibition, % at 20 µM | 340,000 tested, 0.88% active | AID 493091 | Recombinant Scp1, phosphopeptide, malachite green phosphate absorbance;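 active = inhibition above about 50% at 20 µM, limit read from the data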
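Material: truncated SCP-1 phosphatase (76-261aa) / Buffer or medium: 50 mM Tris acetate pH 5.5, 0.005% Tween-20, 10 mM MgCl2 / Compound dosing: one concentration, 20 µM, with 1.0% DMSO / Incubation: 45 min room-temperature reaction, 5 min colour, 30 min stabiliser / Detection: colorimetric free-phosphate detection, absorbance 630 nm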
SUMO1-SIM PPI – modulators of human SUMO1-mediated protein-protein interactions. P63165. SUMO1 binding to a labelled peptide, TR-FRET, 1 h. inhibition, % at 20 µM. 360,000 tested, 0.33% active. AID 602429; in the data active = inhibition above about 37%
Hits are given with their value; 0 = inactive; - = not tested or not shown. Only some compounds are listed: those with a hit (about 1.7% of all), similar ones and a draw of the others.

SMILES	STEP inh	DNMT1 block	LMPTP inh	Scp1 inh	SUMO1-SIM PPI
Cc1ccccc1CSCC(=O)NCCSc1ccccn1	0	0	0	0	48.9
CCN1C(=O)/C(=C2\SC(=S)N(CCCOC)C2=O)c2ccccc21	0	0	0	0	0
O=C(CSc1nc(-c2ccccc2)nc2c1Cc1ccccc1O2)Nc1ccc(C(=O)O)cc1	87.3	88.1	78.9	90.2	69.6
O=C(CSc1nc(-c2ccc(F)cc2)nc2c1Cc1ccccc1O2)Nc1ccc(C(=O)O)cc1	96.1	94.7	84.7	102.1	106.4
COc1ccccc1-n1nnnc1SCC(=O)N1CCCC1=O	0	0	0	0	0
CCOC(=O)c1c(C)nc2sc3c(=O)n(-c4ccc(C)cc4)cnc3c2c1-c1ccc(OC)cc1	0	0	0	0	40.4
O=C(NC1(O)C(=O)c2ccccc2C1=O)c1c(Cl)cccc1Cl	0	52.7	0	0	0
O=C(/C=C/c1ccco1)NC1CCCC1	0	0	0	0	0
Cc1ccc(Cc2c(-c3ccc(C#N)cc3)nc3c(C)cc(Br)cn23)cc1	0	0	0	-	0
COc1ccc(OC)c(-c2csc3nnc(SCC(=O)Nc4ccc(NC(C)=O)cc4)n23)c1	0	0	0	0	0
Cc1ccc(C)c(NC(=O)CCC(=O)N/N=C/c2cc([N+](=O)[O-])ccc2O)c1	0	0	0	0	0
Cc1cc(C2C(=O)NC(=O)C2=O)c(C)cc1Br (stereo unspecified)	0	0	0	0	0
O=S(=O)(c1ccc2ccccc2c1)N1CCOCC1	0	0	0	0	0
CCOc1ccc(CCNC(=O)C2CC=CCC2C(=O)OC(C)C)cc1OCC (stereo unspecified)	0	0	0	0	0
Cc1cccc(C(=O)Oc2ccc(/C=N/NC(=O)c3ccc(O)cc3)cc2)c1	0	0	0	0	0
c1ccc(Sc2cccc3ccccc23)c(CNC2=NCCN2)c1	0	0	0	0	0
O=C1C=C(c2ccc3cc[nH]c3c2)C[C@@H](c2ccc3c(c2)OCO3)C1	0	0	0	67.1	0
Cc1cc(=O)oc2c1c(C)nn2-c1nn[nH]n1	0	0	0	68	0
CC(C)(C)c1cc(C(=O)O)n(Cc2ccc(Cl)cc2Cl)n1	0	0	0	0	49
C=CC[C@@H](CC(=O)N[C@H](CO)Cc1ccccc1)C(=O)N[C@H](COC(=O)[C@@H](CC=C)Cc1ccc(F)cc1)Cc1c[nH]c2ccccc12	0	0	0	0	0
Oc1ccc(/C=N/Nc2cc(N3CCCC3)nc(N3CCCC3)n2)cc1	0	0	0	0	0
Cc1ccc(-n2nnnc2SCC(=O)Nc2ccc3c(c2)COC3=O)cc1C	0	0	0	0	40.2
CCN1CCC2(CC1)N=C(c1ccc(F)cc1)C(=S)N2C(=O)c1ccc(C(C)(C)C)cc1	55.6	0	0	0	0
CCCCCCCCCCCCCCCC[n+]1cccc2ccccc21	0	0	0	75.2	82.8
CCOc1ccc(NC(=O)CNC(=O)c2nn(-c3ccc(OC)c(OC)c3)c(=O)c3ccccc23)cc1	0	0	0	0	0
SMILES	STEP inh	DNMT1 block	LMPTP inh	Scp1 inh	SUMO1-SIM PPI
CCOc1ccc(/C=N/NC(=O)c2nnn(-c3nonc3N)c2-c2cccs2)cc1	0	0	0	0	0
Cc1cc(=O)oc2cc(OCC(=O)N/N=C/c3cc([N+](=O)[O-])ccc3O)ccc12	94	0	71	0	0
Cc1ccc(NC(=O)Cn2nnc(C(=O)NCCc3ccccc3)c2N)c(C)c1	0	53	0	0	0
CC(O)(CS(=O)(=O)Cc1ccccc1)c1ccccc1Cl (stereo unspecified)	0	0	0	0	0
O=C1NC(c2ccc(Cl)cc2Cl)Oc2ccccc21 (stereo unspecified)	0	0	0	0	0
Cc1cc(C)cc(CC(=O)N2CCC2(C)C(=O)NS(=O)(=O)c2ccc(C(C)(C)C)cc2)c1 (stereo unspecified)	0	0	0	-	0
O=C(NCc1ccccc1Br)c1cccc2c1C(=O)c1ccc(N3CCC(Cc4ccccc4)CC3)cc1S2(=O)=O	0	0	0	0	0
COc1ccc(CCC(=O)N2CCN(S(=O)(=O)c3ccc(OC)c([N+](=O)[O-])c3)CC2)cc1	0	0	0	-	0
O=C(N/N=C/c1ccc([N+](=O)[O-])s1)c1cccc(Br)c1	55	0	75	97	0
Cc1cc(C(=O)CSc2nnc(-c3cccs3)n2Cc2ccccc2)c(C)n1C	0	0	0	0	0
FC(F)Sc1nc2ccccc2[nH]1	0	0	0	0	0
C#CCNC(=O)c1ccc2sc([C@H]3C[C@H](O)[C@@H](CO)O3)nc2c1	0	0	0	-	0
COc1ccc(-c2cc(=O)oc3c(C)c(OCC(=O)Nc4cccnc4)ccc23)cc1	0	0	0	0	41
COc1ccc2nc(C)cc(N/N=C/c3ccccc3)c2c1	0	67	0	0	0
COc1cc(/C=N/NC(=O)c2ccc(O)cc2)ccc1OCC(=O)Nc1cccc([N+](=O)[O-])c1	0	0	0	0	92.7
COC(=O)c1ccc(Nc2cc(C)nc(-c3ccccc3O)n2)cc1	0	0	0	0	58.8
C(=Nc1cccc2c(N=Cc3ccco3)cccc12)c1ccco1	0	0	0	0	0
Cc1csc(NC(=O)c2ccc(Br)s2)n1	0	0	0	77.0	0
COc1ccc(/C=N\NC(=O)c2cc(O)c(O)c(O)c2)cc1COc1ccc(C(=O)OCC(C)C)cc1	0	0	0	50.6	0
CCc1ccc(C(O)c2ncc(-c3cccc(C)c3)[nH]2)cc1 (stereo unspecified)	0	0	0	-	0
O=C(Nc1ccc(-c2nc3ccccc3[nH]2)cc1)c1ccc2c(c1)OCO2	0	0	0	0	41.6
COc1ccc(S(=O)(=O)NCc2cccs2)cc1	55	0	0	59	0
COc1ccc(/C=N/OCC(=O)N=Nc2c(O)[nH]c3ccc(Br)cc23)cc1	0	79.2	0	0	0
Nc1nc(=S)c2ncn(C3OC(CO)C(O)C3O)c2[nH]1 (stereo unspecified)	42.6	79.6	0	76.7	0
c1ccc(C2OCCN2c2ccccc2)cc1 (stereo unspecified)	0	0	0	0	0
CCN(CC)c1nc(NN)nc(Nc2ccc(C)c(Cl)c2)n1	0	0	0	0	0
O=[N+]([O-])c1cc([N+](=O)[O-])c2oc(-c3ccccc3)c(Br)c2c1O	0	0	0	0	43.0
Cc1cc(C)c(S(=O)(=O)/N=C2/C=C(SCC(=O)O)C(=O)c3ccccc32)cc1C	0	0	0	0	83.9
Clc1cccc(Cc2c(-c3ccco3)nc3ccc(Cl)cn23)c1	0	0	0	-	0
